Source: PubChem BioAssay (several laboratories)
Rows were chosen to be rich in hits. Some 2.6% of all compounds tested hit in one or more screens of this group.
rCAG RNA binder = molecules binding r(CAG) RNA repeats; inhibition, % at 3 µM; 370,000 compounds, 1.3% hits; r(CAG) RNA repeat, TO-PRO-1 dye displacement fluorescence;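 active = inhibition above the plate cutoff, the mean of all test compounds on that plate plus 3 SD, cut at about 35% in these data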;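 also: 0% = DMSO alone and 100% = 100 µM mitoxantrone as full dye displacement; higher means more dye released from RNA so lower well fluorescence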
HCV core dimer = HCV core protein dimerization inhibition. AID 1899. TR-FRET GST/Flag-core106 dimerization, 1536-well. 300,000 compounds, 0.33% hits. inhibition, % at 5 µM;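 active = inhibition above the mean of all tested compounds plus 3 SD, set per screening campaign, cut at about 45% in these data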
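Assay system: Tagged HCV core106 pair (GST and Flag) | Buffer or medium: KF-containing HEPES buffer, pH 7.45, DTT, CHAPS, BSA | Also added: Eu donor and XL665 acceptor anti-tag antibodies | Dosing: One concentration, 5 µM, in 0.5% DMSO | Timing: 4 h at 22.5 °C | Technique: TR-FRET 671 and 617 nm emission | Repeats: Singlicate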
NadD block = inhibitors of Staphylococcus aureus NadD; purified NadD enzyme, colorimetric absorbance read-out; inhibition, % at 20 µM; 360,000 compounds, 0.78% hits; AID 602399; in the data active = inhibition above about 26%
ABHD5-PLIN5 inh = blocks binding of human ABHD5 to perilipin-5; Q00G26+Q8WTS1; Split G. princeps luciferase complementation, luminescence, 4 h; inhibition, % at 4 µM; 360,000 compounds, 0.78% hits; AID 602281;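 active = inhibition above the mean inhibition across every tested compound plus 3 SD, cut at about 22% in these data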;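 also: 0% = DMSO only wells and the 100% control is not disclosed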
Target sequence (Q00G26 whole entry, looked up): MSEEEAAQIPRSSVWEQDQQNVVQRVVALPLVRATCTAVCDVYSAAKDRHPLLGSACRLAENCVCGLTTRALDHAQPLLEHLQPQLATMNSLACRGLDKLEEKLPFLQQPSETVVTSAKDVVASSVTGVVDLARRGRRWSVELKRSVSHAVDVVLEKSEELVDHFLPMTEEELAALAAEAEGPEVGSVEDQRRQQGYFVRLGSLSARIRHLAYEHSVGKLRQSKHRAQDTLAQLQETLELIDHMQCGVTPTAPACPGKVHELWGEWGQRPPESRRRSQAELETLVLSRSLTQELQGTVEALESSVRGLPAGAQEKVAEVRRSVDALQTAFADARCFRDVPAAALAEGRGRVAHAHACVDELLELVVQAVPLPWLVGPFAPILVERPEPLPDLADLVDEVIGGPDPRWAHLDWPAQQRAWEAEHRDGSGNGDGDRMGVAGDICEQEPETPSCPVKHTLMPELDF
Target sequence (Q8WTS1 whole entry, looked up): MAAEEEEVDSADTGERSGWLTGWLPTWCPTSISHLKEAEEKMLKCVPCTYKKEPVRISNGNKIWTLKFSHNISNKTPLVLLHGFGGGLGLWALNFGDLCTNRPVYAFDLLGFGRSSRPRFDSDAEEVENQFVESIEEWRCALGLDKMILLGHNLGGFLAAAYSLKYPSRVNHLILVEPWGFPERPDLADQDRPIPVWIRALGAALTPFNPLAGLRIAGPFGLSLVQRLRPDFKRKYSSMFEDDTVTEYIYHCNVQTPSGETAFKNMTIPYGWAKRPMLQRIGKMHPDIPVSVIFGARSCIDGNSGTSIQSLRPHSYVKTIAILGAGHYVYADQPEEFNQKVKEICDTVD
NadD conf = confirmation of Staphylococcus aureus NadD inhibitors; shares compounds with NadD block; purified S. aureus NadD, colorimetric enzyme assay; inhibition, % at 20 µM; 2,000 compounds, 13% hits; in the data active = inhibition mostly above about 42%, no sharp cut-off; inactive = mostly below about 42%
* = called active by the depositor; nt = no result shown.

SMILES | rCAG RNA binder | HCV core dimer | NadD block | ABHD5-PLIN5 inh | NadD conf
O=C(NCC1CC1)c1csc(COCCO)n1 | 3.6 | nt | -0.4 | 4.2 | nt
O=C1NC(=O)/C(=C/c2ccc(-c3cccc([N+](=O)[O-])c3)o2)S1 | 16.0 | nt | 45.5* | -2.6 | 4.8
COCc1[nH]nc2c1C(c1ccc(F)cc1)N(c1ccc(OC)cc1)C2=O (centres undefined) | 3.5 | nt | nt | nt | nt
Cc1cc(N=O)c(C)cc1O | 0.4 | nt | 5.6 | -0.8 | nt
C=Cc1ccc(C(=O)N(Cc2ccc(F)cc2)C(C(=O)N(C)C2CCCC2)c2ccc(OC)c(OC)c2)cc1 (centres undefined) | 5.3 | nt | nt | nt | nt
COc1ccccc1-n1c(=O)c(C#N)c(-c2ccc([N+](=O)[O-])cc2)c2cc(C(=O)c3ccccc3O)cnc21 | 6.6 | 42.3 | 37.8* | 1.1 | 12.1
CCCCC1=CC2=CC(=O)C(C)(OC(=O)CC)C(=O)C2=CO1 (centres undefined) | 23.9 | 17.7 | 32.6* | 5.6 | 45.3*
O=C1N=c2ccccc2=C1c1sc(=S)n(-c2ccc(O)cc2)c1O | 20.4 | -2.4 | 12.7 | -1.8 | nt
Cc1ccc(Cn2cc(CN3CC=CS3(=O)=O)nn2)cc1 | 0.6 | nt | nt | nt | nt
CC(C)C[C@H]1CN([C@@H](CC(C)C)CN2CCC[C@H]2CN2C(=O)C(=O)NC[C@@H]2Cc2ccc(O)cc2)C(=O)C(=O)N1CC1CCCCCC1 | 4.0 | nt | 30.1* | -5.8 | 21.0
O=C(Nc1ccc(C(=O)O)cc1)/C(=C\c1ccc2c(c1)OCO2)NC(=O)c1ccccc1 | 6.9 | 1.9 | 0.1 | 9.8 | nt
Cc1cccc(-c2cccc3c4c([nH]c23)[C@@H]2C[C@H](N(C)C(=O)c3ccco3)[C@H]([C@H](C)O)C(=O)N2CC4)c1 | 9.8 | nt | nt | nt | nt
Cc1c(C(=O)NNC(=O)c2csc(N3CCOCC3)n2)oc2ccc(Br)cc12 | 23.2 | nt | 31.7* | -2.1 | 47.9
Cc1noc(C)c1S(=O)(=O)N(C)C[C@@H]1OCc2cn(nn2)CCCC(=O)N([C@H](C)CO)C[C@H]1C | 2.2 | nt | nt | nt | nt
CC(C)CN(CC(C)C)C(=O)c1cn(C(C)c2ccccc2)nn1 (centres undefined) | -1.3 | nt | nt | nt | nt
S=c1[nH]nc(-c2cc(-c3ccccc3)n[nH]2)n1/N=C/c1ccc(Cl)c(Cl)c1 | 8.5 | 11.0 | 30.5* | -2.3 | 9.3
Cc1c(C)c2ccc(OC(C)C(=O)N[C@@H](Cc3c[nH]c4ccccc34)C(=O)O)c(C)c2oc1=O (some centres undefined) | 33.6 | 1.9 | 2.1 | 2.9 | nt
COc1ccc(CC(=O)NCC2CCN(C(=O)C(=O)c3cc4ccccc4o3)CC2)cc1 | 2.6 | nt | nt | nt | nt
O=C(CSC1CCc2ccccc21)NN=Cc1ccco1 (centres undefined) | 5.5 | nt | nt | nt | nt
Cc1ccc(NC(=O)COc2ccc(/C=N/NC(=O)CSCc3ccccc3)cc2)cc1 | 1.9 | 7.4 | -1.1 | 0.2 | nt
COCc1nnc(NS(=O)(=O)c2ccc(NC(C)=O)cc2)s1 | -1.9 | 2.2 | 1.0 | 2.8 | nt
Nc1ncc2c(n1)-c1cc(Cl)ccc1SC2 | 8.8 | 19.4 | 29.4* | 7.5 | 5.3
O=C(Nc1ccc(N2CCCC2)cc1)c1cccc(-c2cc3ccccc3oc2=O)c1 | 14.3 | 34.8 | 57.2* | 5.5 | 6.2
COc1cc(/C=C2\SC(=O)N(Cc3ccc(F)cc3)C2=O)cc([N+](=O)[O-])c1O | 7.9 | nt | 38.3* | -1.0 | 4.3
Nc1c(Cl)cc(-c2csc(N3CCCC3c3nc4cc(Cl)c(N5CCCCC5)cc4n3CCCO)n2)cc1Cl (centres undefined) | 15.3 | 0.8 | 31.6* | -4.3 | 15.0
SMILES | rCAG RNA binder | HCV core dimer | NadD block | ABHD5-PLIN5 inh | NadD conf
COc1ccc2cc(N3CCCC3=O)ccc2c1 | 1.5 | nt | 2.2 | -9.4 | nt
COc1ccc(NC(=O)c2cc(-c3ccco3)nc3ccccc23)cc1S(=O)(=O)N1CCOCC1 | 34.5 | 80.7* | 30.2* | 7.3 | 66.7*
Cc1cc[n+]2cc(-c3cccc([N+](=O)[O-])c3)c(-c3cccc([N+](=O)[O-])c3)cc2c1 | 7.9 | 5.4 | 31.5* | 0.0 | 6.3
Cc1cccc(S(=O)(=O)c2c(N)n(/N=C/c3ccccc3)c3nc4ccccc4nc23)c1 | 6.8 | 9.0 | 1.5 | 7.7 | nt
O=C(Nc1ccc(Oc2ccc3c(c2)C(=O)N(c2ccc(O)cc2)C3=O)cc1)c1cccs1 | 4.0 | 10.1 | 33.6* | 0.7 | -4.3
c1ccn2cc(-c3ccc4c(c3)OCO4)cc2c1 | 11.1 | 7.5 | 29.0* | 3.2 | 34.9
COc1ccc(C2OC(CCc3ccccc3)CC3=C2C(=O)OC(C)(C)O3)cc1 (centres undefined) | -0.7 | nt | -7.7 | 1.1 | nt
CC(=O)C1=C(O)C(=O)N(c2ccc(S(N)(=O)=O)cc2)C1c1cccc([N+](=O)[O-])c1 (centres undefined) | 6.0 | 0.4 | 0.5 | -0.1 | nt
Nc1ccc2nc(-c3ccc(N)c(Cl)c3)[nH]c2c1 | 15.4 | -29.0 | 41.3* | 4.9 | 17.9
CCn1cc(/C=N/NC(=O)c2cc3c(ccc4ccccc43)o2)c2ccccc21 | 15.3 | 30.0 | 35.5* | -3.8 | 48.5*
COc1cccc(OCCNc2cc(N3CCCCC3)ccc2[N+](=O)[O-])c1 | -1.4 | 2.2 | 9.4 | 3.6 | nt
O=C(N[C@H](C(=O)N1CCC[C@H]1C(=O)NC1CCCC1)C1CCCCC1)c1nccs1 | -2.5 | nt | nt | nt | nt
O=S(=O)(Nc1cccc(-c2ccc(N3CCCCCC3)nn2)c1)c1ccc(C(F)(F)F)cc1 | 30.2 | 20.8 | 36.2* | -10.7 | 23.1
Cc1cccc(N=C2NN=C(c3ccc4c(c3)OCCO4)CS2)c1 | 10.6 | 2.4 | 15.6 | -11.1 | nt
CC(Nc1nc(Nc2ccc(F)cc2)nc(SCC(N)=O)n1)c1ccccc1 (centres undefined) | -0.5 | 3.7 | 1.7 | 2.5 | nt
CC(C)(O)c1ccccc1CC[C@@H](SCC1(CC(=O)O)CC1)c1cccc(/C=C/c2ccc3ccc(Cl)cc3n2)c1 | nt | 36.4 | 50.7* | -10.2 | 55.6*
COc1ccc(C2NCCc3c2[nH]c2ccccc32)cc1CSc1nc2ccccc2s1 (centres undefined) | 12.3 | -7.7 | 44.3* | 17.2 | 11.2
COc1ccc(C=NN(C)C(=O)Nc2cccc(Cl)c2)cc1OC | 4.0 | nt | nt | nt | nt
Cc1nn(-c2ccc([N+](=O)[O-])cc2)c2c1C(c1cccc(Br)c1)N1C(=N2)C(=O)Nc2ccccc21 (centres undefined) | 9.4 | 24.6 | 31.5* | -3.3 | 12.7
NC(Cc1ccc(O)cc1)C(=O)NN=Cc1ccccc1Cl (centres undefined) | 5.6 | nt | nt | nt | nt
CC(C)c1ccc(NC(=O)CSc2nc3ccsc3c(=O)n2Cc2ccc(C(=O)O)cc2)cc1 | 32.9 | 13.8 | 31.6* | 8.7 | 45.9
COc1cccc(C(=O)N[C@H](C(=O)N2CCC[C@H]2C(=O)NC2CCCC2)C2CCCCC2)c1 | 0.9 | nt | nt | nt | nt
